Experimental data reported in ChEMBL document CHEMBL4118256, “Second Generation of Mannich Base-Type Derivatives with in Vivo Activity against Trypanosoma cruzi” (J Med Chem, 2018).
Active and inactive are the calls of the source. The rule behind the calls is not given here.

How the values were obtained:
[1] = system: Mus musculus; assay: (§1) Hepatotoxicity in Balb/c mouse infected with Trypanosoma cruzi MHOM/Pe/2011/Arequipa DTU 5 trypamastigotes assessed as decrease in alkaline phosphatase level at […], po once daily for 5 consecutive days starting from day 75 post infection measured on day 81 post infection by biochemical analysis relative to control; assay type: toxicity, organism-based; design: scale not given: the % may be the effect or the level left; conditions: in vivo
Outline: (§2)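 Serum clinical chemistry in Arequipa-infected female BALB/c mice. Oral 20 mg·kg-1 per day for 5 days, started day 10 or day 75 pi. Samples taken at day 16 pi or day 81 pi, and on necropsy day. Markers: CK-MB and LDH (U/L), AST, ALT and alkaline phosphatase (U/L), total bilirubin. Results scored relative to infected untreated controls; uninfected reference n = 15.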

[2] = system: Mus musculus; assay: (§3) Nephrotoxicity in Balb/c mouse infected with Trypanosoma cruzi MHOM/Pe/2011/Arequipa DTU 5 trypamastigotes assessed as increase in urea level in serum at 100 mg/kg, po once daily for 5 consecutive days starting from day 75 post infection measured on day 127 post infection by biochemical analysis relative to control; assay type: toxicity, organism-based; conditions: in vivo
[3] = system: Trypanosoma cruzi; assay: (§4) Antitrypanosomal activity against Trypanosoma cruzi MHOM/Pe/2011/Arequipa DTU 5 trypamastigotes infected in Balb/c mouse assessed as reduction in parasitaemia reactivation in adipose tissue at 100 mg/kg, po pretreated once daily for 5 consecutive days starting from day 10 post infection followed by cyclophosphamide-induced immunosuppression on day 100 post infection every 4 days for a maximum of 3 doses measured on day 127 post infection by PCR method; assay type: functional; design: scale not given: the % may be the effect or the level left; conditions: pooled result: one value given for 9 cell lines, strains, targets or settings
Outline: (§5)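 Necropsy on day 127 pi after oral treatment and cyclophosphamide immunosuppression. Tissue DNA was amplified by PCR targeting the ~300 bp T. cruzi SOD gene, 200 nM each primer, 30 cycles with 55.5 °C annealing. Products run on 2 % agarose; positive organs counted out of six mice.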

[4] = system: Trypanosoma cruzi; assay: as §4, with “reactivation in esophagus tissue at” for “reactivation in adipose tissue at”, “from day 75 post infection” for “from day 10 post infection”; assay type: functional; design: scale not given: the % may be the effect or the level left; outline: as §5
[5] = system: Mus musculus; assay: as §1, with “Cardiotoxicity” for “Hepatotoxicity”, “serum LDH” for “alkaline phosphatase”, “10” for “75”, “16” for “81”; assay type: toxicity, organism-based; design: scale not given: the % may be the effect or the level left; conditions: in vivo; outline: as §2
[6] = system: Mus musculus; assay: as §3, with “Hepatotoxicity” for “Nephrotoxicity”, “ratio of serum ALT to GPT” for “urea”, “level” for “level in serum”, “10” for “75”; assay type: toxicity, organism-based; conditions: in vivo
[7] = system: Mus musculus; assay: as §3, with “Hepatotoxicity” for “Nephrotoxicity”, “ratio of serum AST to GOT” for “urea”, “level” for “level in serum”, “10” for “75”; assay type: toxicity, organism-based; conditions: in vivo
[8] = system: Mus musculus; assay: as §1, with “Cardiotoxicity” for “Hepatotoxicity”, “change” for “decrease”, “serum LDH” for “alkaline phosphatase”; assay type: toxicity, organism-based; conditions: in vivo; outline: as §2
[9] = system: Mus musculus; assay: as §3, with “Hepatotoxicity” for “Nephrotoxicity”, “ratio of serum ALT to GPT” for “urea”, “level” for “level in serum”; assay type: toxicity, organism-based; conditions: in vivo
[10] = system: Mus musculus; assay: as §3, with “Hepatotoxicity” for “Nephrotoxicity”, “ratio of serum AST to GOT” for “urea”, “level” for “level in serum”, “20” for “100”, “10” for “75”, “16” for “127”; assay type: toxicity, organism-based; conditions: in vivo
[11] = system: Mus musculus; assay: as §3, with “Hepatotoxicity” for “Nephrotoxicity”, “ratio of serum AST to GOT” for “urea”, “level” for “level in serum”, “20” for “100”; assay type: toxicity, organism-based; conditions: in vivo
[12] = system: Trypanosoma cruzi; assay: Antitrypanosomal activity against Trypanosoma cruzi MHOM/Pe/2011/Arequipa DTU 5 trypamastigotes infected in Balb/c mouse assessed as reduction in splenomegaly at 20 mg/kg, po once daily for 5 consecutive days starting from day 75 post infection measured on day 127 post infection relative to control; assay type: functional, organism-based
[13] = system: Trypanosoma cruzi; assay: as §4, with “in heart” for “in adipose”, “at 20” for “at 100”; assay type: functional; design: scale not given: the % may be the effect or the level left; outline: as §5
[14] = system: Trypanosoma cruzi; assay: Antitrypanosomal activity against Trypanosoma cruzi MHOM/Pe/2011/Arequipa DTU 5 trypamastigotes infected in Balb/c mouse assessed as reduction in Ig-G level in serum at 20 mg/kg, po once daily for 5 consecutive days starting from day 75 post infection measured on day 81 post infection by ELISA; assay type: functional, organism-based
Outline: (§6)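 Female BALB/c mice (8-10 weeks, 20-25 g), six per group, infected i.p. with 5 x 10^5 Arequipa bloodstream trypomastigotes. Compound was given orally once daily for 5 days from day 10 or day 75 pi, at 20 mg·kg-1 per day in 5 % DMSO/0.5 % HPMC. Anti-T. cruzi IgG in serum was measured by ELISA with Fe-SOD antigen, read as OD 490 nm.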

[15] = system: Mus musculus; assay: (§7) Hepatotoxicity in Balb/c mouse infected with Trypanosoma cruzi MHOM/Pe/2011/Arequipa DTU 5 trypamastigotes assessed as increase in alkaline phosphatase level at 20 mg/kg, po once daily for 5 consecutive days starting from day 75 post infection measured on day 81 post infection by biochemical analysis relative to control; assay type: toxicity, organism-based; conditions: in vivo
[16] = system: Mus musculus; assay: as §7, with “Cardiotoxicity” for “Hepatotoxicity”, “decrease” for “increase”, “ratio of creatine kinase in muscle to brain” for “alkaline phosphatase level”; assay type: toxicity, organism-based; design: scale not given: the % may be the effect or the level left; conditions: in vivo; outline: as §2
[17] = system: Mus musculus; assay: as §7, with “change” for “increase”, “10” for “75”, “127” for “81”; assay type: toxicity, organism-based; conditions: in vivo; outline: as §2
[18] = system: Trypanosoma cruzi; assay: Antitrypanosomal activity against Trypanosoma cruzi MHOM/Pe/2011/Arequipa DTU 5 trypamastigotes infected in Balb/c mouse assessed as reduction in parasitaemia reactivation at 20 mg/kg, po pretreated once daily for 5 consecutive days starting from day 10 post infection followed by cyclophosphamide-induced immunosuppression on day 100 post infection every 4 days for a maximum of 3 doses measured up to 1 week post immunosuppression by Neubauer chamber method; assay type: functional; design: scale not given: the % may be the effect or the level left
Outline: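 Female BALB/c mice (8-10 weeks, 20-25 g), groups of six, infected i.p. with 5 x 10^5 bloodstream trypomastigotes in 0.2 mL PBS; oral dosing 20 mg·kg-1 per day for 5 days in 5% DMSO/0.5% HPMC vehicle. After day 100 pi, cyclophosphamide 200 mg·kg-1 i.p. every 4 days, up to three doses. Within 1 week after the last dose, fresh-blood bloodstream trypomastigotes counted in a Neubauer chamber. Reactivation expressed relative to untreated infected controls.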

[19] = system: Trypanosoma cruzi; assay: Antitrypanosomal activity against Trypanosoma cruzi MHOM/Pe/2011/Arequipa DTU 5 trypamastigotes infected in Balb/c mouse assessed as reduction in Ig-G level in serum at 20 mg/kg, po pretreated once daily for 5 consecutive days starting from day 75 post infection followed by cyclophosphamide-induced immunosuppression on day 100 post infection every 4 days for a maximum of 3 doses measured on day 127 post infection by ELISA; assay type: functional, organism-based; outline: as §6
[20] = system: Trypanosoma cruzi; assay: Antitrypanosomal activity against Trypanosoma cruzi MHOM/Pe/2011/Arequipa DTU 5 trypamastigotes infected in Balb/c mouse assessed as reduction in parasitaemia level at 20 mg/kg, po once daily for 5 consecutive days starting from day 10 post infection measured on day 23 post infection by Neubauer chamber method relative to control; assay type: functional; design: scale not given: the % may be the effect or the level left
Outline: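 Six female BALB/c mice per group, infected i.p. with 5 x 10^5 Arequipa bloodstream trypomastigotes in PBS. Oral dosing once daily for 5 days from day 10 pi, 20 mg·kg-1 per day in aqueous 5 % DMSO/0.5 % HPMC, vehicle to controls. Blood trypomastigotes counted in a Neubauer chamber (parasites·mL-1); means ± SD.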

[21] = system: Mus musculus; assay: as §3, with “Cardiotoxicity” for “Nephrotoxicity”, “change” for “increase in urea level”, “serum LDH level” for “serum”, “20” for “100”, “10” for “75”, “16” for “127”; assay type: toxicity, organism-based; conditions: in vivo; outline: as §2
[22] = system: Mus musculus; assay: as §3, with “decrease” for “increase”, “20” for “100”, “10” for “75”; assay type: toxicity, organism-based; design: scale not given: the % may be the effect or the level left; conditions: in vivo

COc1ccc(C(=O)CCN2CCN(c3ccc(F)cc3)CC2)cc1
Activity [1]: <= 10%
Activity [2]: <= 10%

COc1ccc(C(=O)CCN2CCN(c3ccc(Cl)cc3)CC2)cc1
Activity [3]: 89%
Activity [4]: 78%
Activity [5]: <= 20%

COc1ccc(C(=O)CCN2CCN(c3ccc([N+](=O)[O-])cc3)CC2)cc1
Activity [6]: <= 30%
Activity [7]: <= 30%
Activity [8]: < 10%
Activity [9]: <= 10%

O=C(Cn1ccnc1[N+](=O)[O-])NCc1ccccc1 [BENZNIDAZOLE]
Activity [10]: > 40%
Activity [11]: <= 10%
Activity [12]: Active
Activity [13]: 33%
Activity [14]: inactive
Activity [15]: > 40%
Activity [16]: <= 10%
Activity [17]: < 10%
Activity [18]: 75%
Activity [19]: Active
Activity [20]: 70%
Activity [21]: < 10%
Activity [22]: <= 30%
